Assay [1] in a line: Cytotoxicity against human MDA1986 cells after 72 hrs by MTS assay. Format: functional, cell-based. The note with it: MDA1986, 72 h. Put shortly:
(§1)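 Monolayer cultures kept at 37 °C, 5% CO2, humidified, grown to 75–90% confluence; U87 and U251 maintained in DMEM with 10% FBS. Seeded at 2,500 cells/well and left about 6 h, then drug-containing medium added at various concentrations for 72 h. Viable cells read by MTS colorimetry at 490 nm. Triplicate, two separate occasions; IC50 from best-fit sigmoidal dose–response curves.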

For assay [2], the system named is U-251. In words: Cytotoxicity against human U251 cells after 72 hrs by MTS assay. The following applies: U-251, 72 h. It counts as functional, cell-based. In a few lines: as §1
In general terms: Formazan colour is commonly taken as a measure of viable cells.

Assay [3] has as its system MRC5. In words: Cytotoxicity against human MRC5 cells after 72 hrs by MTS assay. Format: cell-based. The note with it: MRC5, 72 h.
For assay [4], the system named is MRC5. Kind of assay: Selectivity index, ratio of IC50 for human MRC5 cells to IC50 for human U87 cells. Format: functional. Put shortly:
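MTS viability assay. MRC-5 fibroblasts and U87 glioblastoma cells were seeded at 2,500 cells/well and left about 6 h. Drug-containing media at a range of concentrations was then added, with 72 h further incubation at 37 °C in 5% CO2. Absorbance was read at 490 nm, in triplicate on two occasions. IC50s came from sigmoidal dose-response fits, and the index is the MRC-5/U87 IC50 ratio.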

The nature of assay [5]: Cytotoxicity against human U87 cells after 72 hrs by MTS assay. It counts as functional, cell-based, U-87MG ATCC. The note with it: U-87 MG. Put shortly: as §1
Assay [6] relates to U-251. Kind of assay: Increase in HSP32 expression in human U251 cells incubated for 24 hrs by Western blotting method. It counts as functional, cell-based. Put shortly:
(§2)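 U251 glioblastoma cells plated to stay subconfluent at harvest, grown overnight, then exposed to 0, 0.1, 0.5, 1 and 5 μM of each withanolide for 24 h. Lysates quantified, run on SDS-PAGE, transferred to nitrocellulose and immunoblotted for total HSP32 and HSP70. β-actin served as the loading control.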
In general terms: In western blotting, separated proteins are transferred to a membrane and probed.

In assay [7] the test system is U-251. Kind of assay: Increase in HSP70 expression in human U251 cells at 5 uM incubated for 24 hrs by Western blotting method. Format: functional, cell-based. Put shortly:
as §2

The subject of assay [8] is U-251. Kind of assay: Increase in HSP32 expression in human U251 cells incubated for 24 hrs in presence of N-acetylcysteine by Western blotting method. Format: functional, cell-based.
Assay [9] has as its system U-251. Kind of assay: Increase in HSP70 expression in human U251 cells at 5 uM incubated for 24 hrs in presence of N-acetylcysteine by Western blotting method. Format: functional, cell-based.

Activity calls are given as the source filed them. No cut-off for these calls is given here.

One may read the IC50 as the concentration that inhibits the measured activity by half. Lower therefore signals higher potency. For `CC1=C(CO)C(=O)O[C@@H]([C@@H](C)[C@H]2CC[C@H]3[C@@H]4C[C@H]5O[C@]56[C@@H](O)C=CC(=O)[C@]6(C)[C@H]4CC[C@]23C)C1` [WITHAFERIN A], the IC50 in [1] is 800 nM; in the assay on U-251 [2], 690 nM; with MRC5 [3], 200 nM; in assay [5], 1100 nM. In addition, in the assay with MRC5 [4], the “Ratio IC50” value was 0.19.
`C=C1C(=O)O[C@@H]2C[C@]1(C)OC[C@H]2[C@H]1CC[C@H]2[C@@H]3C[C@H]4O[C@]45CC=CC(=O)[C@]5(C)[C@H]3CC[C@]12C` [WITHAMETELIN F]: the Activity result with U-251 [6] was “Dose-dependent effect”. In addition, the IC50 in assay [1] stood at 1500 nM; in the assay on U-251 [2], 1400 nM; in the assay on MRC5 [3], 3300 nM; in assay [5], 560 nM. In addition, the outcome with U-251 [7] was Active. Also, the result in the assay on U-251 [8] and in the assay with U-251 [9] was inactive. Further, the “Ratio IC50” value in the assay with MRC5 [4] was 6.
For `C=C1C(=O)O[C@@H]2C[C@]1(C)OC[C@H]2[C@H]1CC[C@H]2[C@@H]3CC=C4CC=CC(=O)[C@]4(C)[C@H]3C[C@@H](O)[C@]12C` [WITHAMETELIN L], the Activity entry in the assay with U-251 [6] is “Dose-dependent effect”. Moreover, the half-maximal inhibitory concentration (IC50) was 2300 nM in assay [1], 1300 nM with U-251 [2], 4200 nM with MRC5 [3] and 570 nM in [5]. In the assay with U-251 [7], the result was Active. For the same compound, the outcome in the assay with U-251 [8] and in the assay on U-251 [9] was inactive. Moreover, the “Ratio IC50” value in the assay on MRC5 [4] is on record as 7.4.
For the compound `C=C1C(=O)O[C@@H]2C[C@]1(C)OC[C@H]2[C@H]1CC[C@H]2[C@@H]3C[C@@H](O)[C@@]4(O)CC=CC(=O)[C@]4(C)[C@H]3CC[C@]12C` [WITHAMETELIN O], the Activity entry with U-251 [6] was “Dose-dependent effect”. The IC50 was 3000 nM in assay [1], 2800 nM in the assay with U-251 [2], 4600 nM with MRC5 [3] and 1100 nM in [5]. The outcome in the assay on U-251 [8] was inactive. The “Ratio IC50” value in the assay on MRC5 [4] came to 4.1.
Consider `C=C1C(=O)O[C@@H]2C[C@]1(C)OC[C@H]2[C@H]1CC[C@H]2[C@@H]3CC=C4CC=CC(=O)[C@]4(C)[C@H]3CC[C@]12C` [WITHAMETELIN], for which the Activity entry in the assay with U-251 [6] is “Dose-dependent effect”. Further, the IC50 in assay [1] was determined as 2700 nM; in the assay with U-251 [2], 2200 nM; in the assay with MRC5 [3] it was 5100 nM; in assay [5] it was 1000 nM. Further, the result in the assay on U-251 [7] was Active. Moreover, the result in the assay with U-251 [8] and with U-251 [9] was inactive. In addition, the “Ratio IC50” value in the assay on MRC5 [4] was determined as 5.1.
For the compound `C=C1C(=O)O[C@@H]2C[C@@]1(C)OC[C@H]2[C@H]1CC[C@H]2[C@@H]3C[C@@H](O)[C@@]45C[C@H]4CC(=O)[C@]5(C)[C@H]3CC[C@]12C` [WITHAWRIGHTOLIDE], the Activity entry with U-251 [6] is “Dose-dependent effect”. Further, the IC50 in [1] came to 3100 nM; in the assay on U-251 [2], 3600 nM; in the assay on MRC5 [3], 5600 nM; in [5], 1500 nM. In the assay with U-251 [8], the outcome was inactive. Further, the “Ratio IC50” value in the assay on MRC5 [4] is listed as 3.8.

For the origin of these results see ChEMBL document CHEMBL2331166, “Antiproliferative withanolides from Datura wrightii” (J Nat Prod, 2013).
